The values below come from ChEMBL document CHEMBL1944507, “Structure-activity relationships for amide-, carbamate-, and urea-linked analogues of the tuberculosis drug (6S)-2-nitro-6-{[4-(trifluoromethoxy)benzyl]oxy}-6,7-dihydro-5H-imidazo[2,1-b][1,3]oxazine (PA-824)” (J Med Chem, 2012).

Converted amounts (≈) assume the structure as drawn.

Assay [1] deals with Mycobacterium tuberculosis. Description: Antimicrobial activity against Mycobacterium tuberculosis H37Rv ATCC 27294 harboring pFCA-lux AB gene measured under aerobic condition after 8 days by luminescence analysis. Format: functional. Conditions: H37Rv ATCC 27294, 192 h. A digest of the protocol:
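MABA: replicating M. tb H37Rv exposed to compound aerobically for 8 days. […] Mean of at least two independent determinations ± SD.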

The subject of assay [2] is Mycobacterium tuberculosis. Kind of assay: Antimicrobial activity against Mycobacterium tuberculosis H37Rv ATCC 27294 harboring pFCA-lux AB gene measured under anaerobic condition after 11 days by luminescence analysis. It is filed as functional. Conditions: H37Rv ATCC 27294, 264 h. A digest of the protocol:
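LORA: luminescence-based low-oxygen-recovery assay on nonreplicating M. tb, 11-day anaerobic exposure. MIC is the mean of at least two independent determinations ± SD.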

As to `O=C(N[C@@H]1COc2nc([N+](=O)[O-])cn2C1)c1ccccc1OC(F)(F)F`, the MIC was 27 µM (≈ 10.1 µg/mL) in assay [1] and greater than 64 µM in assay [2].
On to `O=C(N[C@@H]1COc2nc([N+](=O)[O-])cn2C1)c1cccc(OC(F)(F)F)c1`, for which the MIC in assay [1] is 4.9 µM (≈ 1.82 µg/mL); in assay [2], greater than 64 µM.
The matching figures for `CN(C(=O)c1ccccc1OC(F)(F)F)[C@@H]1COc2nc([N+](=O)[O-])cn2C1`: 45 µM (≈ 17.4 µg/mL) and greater than 64 µM.
The matching figures for `CN(C(=O)c1cccc(OC(F)(F)F)c1)[C@@H]1COc2nc([N+](=O)[O-])cn2C1`: 24 µM (≈ 9.27 µg/mL) and greater than 64 µM.
The matching figures for `CN(C(=O)c1ccc(OC(F)(F)F)cc1)[C@@H]1COc2nc([N+](=O)[O-])cn2C1`: 22 µM (≈ 8.5 µg/mL) and greater than 64 µM.
As to `O=[N+]([O-])c1cn2c(n1)OC[C@@H](NS(=O)(=O)c1ccccc1OC(F)(F)F)C2`, the MIC in assay [1] and in assay [2] was greater than 64 µM throughout.
As for `O=[N+]([O-])c1cn2c(n1)OC[C@@H](NS(=O)(=O)c1cccc(OC(F)(F)F)c1)C2`, the MIC in assay [1] and in assay [2] was greater than 64 µM each time.
As for `O=[N+]([O-])c1cn2c(n1)OC[C@@H](NS(=O)(=O)c1ccc(OC(F)(F)F)cc1)C2`, the minimal inhibitory concentration (MIC) in assay [1] was 9.7 µM (≈ 3.96 µg/mL); in assay [2], greater than 64 µM.
In the case of `CN([C@@H]1COc2nc([N+](=O)[O-])cn2C1)S(=O)(=O)c1ccccc1OC(F)(F)F`, the minimal inhibitory concentration (MIC) in assay [1] amounted to 20 µM (≈ 8.45 µg/mL); in assay [2], 45 µM (≈ 19 µg/mL).
As to `CN([C@@H]1COc2nc([N+](=O)[O-])cn2C1)S(=O)(=O)c1cccc(OC(F)(F)F)c1`, the MIC is 12 µM (≈ 5.07 µg/mL) in assay [1] and 64 µM (≈ 27 µg/mL) in assay [2].
The like results for `CN([C@@H]1COc2nc([N+](=O)[O-])cn2C1)S(=O)(=O)c1ccc(OC(F)(F)F)cc1` were, in that order, 0.53 µM (≈ 0.224 µg/mL) and 22 µM (≈ 9.29 µg/mL).
The matching figures for `O=C(Cc1ccc(OC(F)(F)F)cc1)N[C@@H]1COc2nc([N+](=O)[O-])cn2C1`: 0.27 µM (≈ 0.104 µg/mL) and 21 µM (≈ 8.11 µg/mL).
The like results for `O=C(CN[C@@H]1COc2nc([N+](=O)[O-])cn2C1)c1ccc(OC(F)(F)F)cc1` were, in that order, 7.6 µM (≈ 2.94 µg/mL) and greater than 64 µM.
Regarding `O=C(CN[C@@H]1COc2nc([N+](=O)[O-])cn2C1)Nc1ccc(OC(F)(F)F)cc1`, the minimum inhibitory concentration (MIC) in assay [1] turned out to be 0.7 µM (≈ 0.281 µg/mL); in assay [2], 46 µM (≈ 18.5 µg/mL).
The like results for `O=C(N[C@@H]1COc2nc([N+](=O)[O-])cn2C1)Oc1ccc(OC(F)(F)F)cc1` were, in that order, greater than 64 µM and 64 µM (≈ 24.8 µg/mL).
The like results for `O=C(N[C@@H]1COc2nc([N+](=O)[O-])cn2C1)OCc1ccc(OC(F)(F)F)cc1` were, in that order, 0.15 µM (≈ 0.0603 µg/mL) and 11 µM (≈ 4.43 µg/mL).
The matching figures for `O=C(Nc1ccc(OC(F)(F)F)cc1)N[C@@H]1COc2nc([N+](=O)[O-])cn2C1`: 0.23 µM (≈ 0.0891 µg/mL) and 4.2 µM (≈ 1.63 µg/mL).
Turning to `O=C(N[C@@H]1COc2nc([N+](=O)[O-])cn2C1)OCc1ccc(-c2ccc(OC(F)(F)F)cc2)cc1`, the minimum inhibitory concentration (MIC) in assay [1] was determined as 0.11 µM (≈ 0.0526 µg/mL); in assay [2], 5 µM (≈ 2.39 µg/mL).
In the case of `O=C(N[C@@H]1COc2nc([N+](=O)[O-])cn2C1)OCc1ccc(-c2ccc(C(F)(F)F)nc2)cc1`, the results for the MIC in assay [1] and in assay [2] were 0.23 µM (≈ 0.107 µg/mL) and 4.7 µM (≈ 2.18 µg/mL), respectively.
In the case of `O=C(N[C@@H]1COc2nc([N+](=O)[O-])cn2C1)OCc1ccc(-c2ccc(F)nc2)cc1`, the MIC amounted to 0.34 µM (≈ 0.141 µg/mL) in assay [1] and 4.3 µM (≈ 1.78 µg/mL) in assay [2].
`O=C(Nc1cccc(-c2ccc(C(F)(F)F)cc2)c1)N[C@@H]1COc2nc([N+](=O)[O-])cn2C1`: the MIC in assay [1] is 0.035 µM (≈ 0.0157 µg/mL); in assay [2] it was 3.6 µM (≈ 1.61 µg/mL).
The matching figures for `O=C(Nc1cccc(-c2ccc(F)cc2)c1)N[C@@H]1COc2nc([N+](=O)[O-])cn2C1`: 0.03 µM (≈ 0.0119 µg/mL) and 3.8 µM (≈ 1.51 µg/mL).
The like results for `O=C(Nc1cccc(-c2ccc(OC(F)(F)F)cc2)c1)N[C@@H]1COc2nc([N+](=O)[O-])cn2C1` were, in that order, 0.25 µM (≈ 0.116 µg/mL) and 5.8 µM (≈ 2.69 µg/mL).
The like results for `O=C(Nc1cccc(-c2ccc(C(F)(F)F)nc2)c1)N[C@@H]1COc2nc([N+](=O)[O-])cn2C1` were, in that order, 0.22 µM (≈ 0.0986 µg/mL) and 13 µM (≈ 5.83 µg/mL).
With `O=C(Nc1cccc(-c2ccc(F)nc2)c1)N[C@@H]1COc2nc([N+](=O)[O-])cn2C1`, the minimal inhibitory concentration (MIC) in assay [1] came out at 0.23 µM (≈ 0.0916 µg/mL); in assay [2], 15 µM (≈ 5.98 µg/mL).
The matching figures for `O=C(Nc1ccc(-c2ccc(C(F)(F)F)cc2)cc1)N[C@@H]1COc2nc([N+](=O)[O-])cn2C1`: 0.19 µM (≈ 0.085 µg/mL) and greater than 32 µM.
The matching figures for `O=C(Nc1ccc(-c2ccc(F)cc2)cc1)N[C@@H]1COc2nc([N+](=O)[O-])cn2C1`: 1.3 µM (≈ 0.517 µg/mL) and 9.1 µM (≈ 3.62 µg/mL).
The like results for `O=C(Nc1ccc(-c2ccc(OC(F)(F)F)cc2)cc1)N[C@@H]1COc2nc([N+](=O)[O-])cn2C1` were, in that order, 0.06 µM (≈ 0.0278 µg/mL) and 18 µM (≈ 8.34 µg/mL).
